NPY Y1 blocker: antagonists of human neuropeptide Y receptor Y1; 1% of 200,000 active; inhibition, % at 3.6 µM; AID 1040; HEK293-CNG Y1 cells, membrane potential fluorescence; NPY at EC95, then isoproterenol; P25929;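 active means inhibition above the campaign mean inhibition of all tested compounds plus 3 SD, cut at about 20% in these data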;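 further: 0% = DMSO wells given NPY plus isoproterenol and 100% = isoproterenol alone without NPY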
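Test system – HEK293 Y1/CNG channel cell line · Also added – NPY agonist 25 nM, then isoproterenol 1 µM plus Ro 20-1724 25 µM · Compound dosing – one concentration, 3.6 µM, in 0.4% DMSO · Schedule – compound incubation 1 h at room temperature, readout 45 min post-stimulation · Technique – fluorescence, membrane potential probe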
NPY Y2 blocker: NPY-Y2 (human) receptor antagonism | P49146 | NPY-Y2 expressing cells, antagonist mode | inhibition, % at 2.7 µM | 0.99% of 140,000 active;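 further: 0% = vehicle with agonist challenge and 100% = reference antagonist with challenge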
Target sequence (P49146 whole entry, looked up): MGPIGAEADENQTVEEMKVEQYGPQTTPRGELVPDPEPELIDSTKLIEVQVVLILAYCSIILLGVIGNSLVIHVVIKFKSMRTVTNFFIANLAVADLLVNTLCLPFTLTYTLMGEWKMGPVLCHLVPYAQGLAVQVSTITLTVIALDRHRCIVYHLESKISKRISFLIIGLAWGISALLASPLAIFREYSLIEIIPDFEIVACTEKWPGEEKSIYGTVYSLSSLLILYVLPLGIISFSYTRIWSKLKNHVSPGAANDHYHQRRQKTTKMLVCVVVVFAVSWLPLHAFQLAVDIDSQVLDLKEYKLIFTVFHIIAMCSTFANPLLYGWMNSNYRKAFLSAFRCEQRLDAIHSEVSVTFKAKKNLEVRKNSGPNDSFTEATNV
NPY-Y1 PAM-ag: human NPY-Y1 potentiation or agonism, primary screen; activation, % at 3.6 µM; P25929; 0.37% of 220,000 active; NPY-Y1 expressing cells, potentiator/agonist activation; AID 1304; in the data active means activation above about 33%, passing the limit was not always enough;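 further: cells stimulated with NPY at EC10 then isoproterenol at EC100; 0% = low agonist plus stimulus and 100% = saturating agonist plus stimulus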
NPY-Y2 PAM-ag: potentiators or agonists of human neuropeptide Y receptor Y2; 0.45% of 220,000 active; activation, % at 3.6 µM; cells expressing NPY-Y2, potentiator/agonist read-out; P49146; in the data active means activation above about 27%;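 further: cells stimulated with NPY near EC25 plus isoproterenol at EC100; 0% = vehicle plus submaximal agonist and 100% = vehicle plus saturating agonist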
NPY1 antag conf: confirmation of human neuropeptide Y receptor Y1 antagonists; shares compounds with NPY Y1 blocker; HEK293-CNG NPY-Y1, membrane potential fluorescence, cAMP; NPY challenge against isoproterenol-raised cAMP; inhibition, % at 3.6 µM; 21% of 1,200 active; in the data active means inhibition above about 20%;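 further: 0% = vehicle with agonist plus stimulus and 100% = stimulus alone without agonist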
NPY-Y2 antag ct: human NPY-Y2 antagonism in NPY-Y1 counter-screen; shares compounds with NPY Y1 blocker; HEK293 NPY-Y2 CNG membrane potential fluorescence; cells given NPY, then isoproterenol; inhibition, % at 3.6 µM; 28% of 1,200 active; AID 1255;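 further: 0% = DMSO with agonist challenge and 100% = reference antagonist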
Starred values were filed as active, the others as inactive; / = not tested or not shown. A selection: hits, their analogues and other compounds. The true share with any hit is near 1.8%. Unless noted, no stated cut-off is given here; in the data, active means inhibition above about 17%; inactive means the rest.

SMILES | NPY Y1 blocker | NPY Y2 blocker | NPY-Y1 PAM-ag | NPY-Y2 PAM-ag | NPY1 antag conf | NPY-Y2 antag ct
COC(=O)c1ccc(-c2noc(CN3CCCCC3c3nccn3C)n2)cc1 (stereo unspecified) | 33* | / | -5 | -1 | 9 | 12
Cc1ccccc1OCc1nc2ccccc2c(=O)n1NC(=O)c1ccco1 | 20* | 4 | -26 | -21 | 8 | 9
CCN1CCN(CC(O)COCC2COc3ccccc3O2)CC1 (stereo unspecified) | -3 | / | 25 | 4 | / | /
Cc1nn(-c2ccccc2)c(N)c1N=Nc1cccnc1 | -2 | / | -4 | -1 | / | /
CCCn1nnc(NC(=O)c2cccc(Cl)c2)n1 | 51* | 2 | 10 | -9 | 1 | 1
O=C1C=C(NCc2ccc(Cl)c(Cl)c2)C2(CCCCC2)O1 | 42* | 15 | 3 | -6 | 10 | 7
CCOC(=O)C1CCN(CC(O)COCc2ccc3c(c2)OCO3)CC1 (stereo unspecified) | -1 | / | 1 | -3 | / | /
CCN(C(=O)COC(=O)c1cccc(NS(=O)(=O)c2ccc(F)c(F)c2)c1)C1CCS(=O)(=O)C1 (stereo unspecified) | 2 | / | -16 | 2 | / | /
Cn1c(C2=C(O)CN(Cc3ccccc3)C2=N)nc2ccccc21 | / | / | 6 | -20 | / | /
CC(C)c1ccc(NC(=O)C(c2ccccc2)N(Cc2ccco2)C(=O)CC2NC(=O)NC2=O)cc1 (stereo unspecified) | -5 | / | 0 | 11 | / | /
CCOc1ccccc1CN1CCN(C/C=C/c2ccc(OC)cc2)CC1CCO (stereo unspecified) | 25* | / | -35 | -51 | 12 | 14
CN(C)S(=O)(=O)c1cccc(-c2nnc3n2CCCCC3)c1 | / | / | 27 | 4 | / | /
COc1ccc(-c2cc(-c3n[nH]c(=S)n3-c3ccccc3Cl)[nH]n2)cc1 | 42* | / | -32 | -19 | 47* | 73*
OCC1(Cc2ccccc2Cl)CCN(C/C=C/c2ccccc2)CC1 | 27* | / | -22 | -29 | 15 | 12
O=C(CSc1nnc(-c2ccc(F)cc2)c2ccccc12)NCC1CCCO1 (stereo unspecified) | -1 | / | 10 | 2 | / | /
COc1ccc(-n2nnnc2-c2cccc(OC)c2)cc1 | 24* | 5 | 0 | -15 | 4 | 29*
CCOC(=O)c1sc(N(Cc2ccccc2)C(=O)COC(=O)c2ccccc2O)nc1C | 20* | 13 | -45 | -4 | 16 | 8
COc1ccc(C(=O)c2coc3ccc(O)c(CN4CCCC4)c23)cc1 | 21* | 16 | -39 | -23 | 16 | 21*
O=C(CCCCn1c(=O)[nH]c2ccccc2c1=O)N1CCN(c2cccc(C(F)(F)F)c2)CC1 | 21* | 2 | -56 | 4 | 3 | 3
CCc1nnc(NC(=O)c2ccc(S(=O)(=O)N3CCCCCC3)cc2)s1 | 61* | 0 | 8 | 3 | -4 | 0
O=C(O)CCCCCN1C(=O)C2CCCCC2C1=O (stereo unspecified) | 5 | 3 | -5 | 14 | / | /
Cn1c(CCc2nc3ccccc3[nH]2)nnc1SCC#N | -2 | / | -11 | -7 | / | /
CC(=O)OCP(C)(=O)COC(C)=O | 6 | 5 | -4 | 3 | / | /
COC(=O)c1ccc(CSc2nc3c(c(=O)n2-c2ccc(F)cc2)SCC3)o1 | 21* | 8 | 3 | -8 | 7 | 5
Cc1ccc(C(C)C)c(OC/C(O)=C(\C#N)c2nc3ccccc3[nH]2)c1 | / | / | -8 | -17 | / | /
SMILES | NPY Y1 blocker | NPY Y2 blocker | NPY-Y1 PAM-ag | NPY-Y2 PAM-ag | NPY1 antag conf | NPY-Y2 antag ct
Nc1ncnc(Nc2ccc(F)cc2)n1 | -3 | 0 | -3 | 5 | / | /
CN1C(=O)CS/C1=N\NC(=O)COc1cccc2cccnc12 | -1 | / | -6 | 3 | / | /
CCCCOc1c(Cl)cc(CNC(C)(C)CO)cc1OCC | 24* | 7 | -35 | -14 | 7 | 6
Cc1nc(-c2nnc(SCC(=O)Nc3cc(Cl)cc(Cl)c3)n2C)cs1 | / | / | 2 | -3 | / | /
CC(C)C(=O)Nc1cc(C(F)(F)F)ccc1N1CCOCC1 | 2 | 0 | 10 | 4 | / | /
CCC(C)Sc1nc2c(c(=O)[nH]1)C(c1cccs1)C1=C(CCCC1=O)N2 (stereo unspecified) | 22* | / | 7 | 1 | 3 | 9
Clc1ccccc1-c1nnc2sc(C3COc4ccccc4O3)nn12 (stereo unspecified) | 5 | 3 | -61 | -13 | / | /
CC(=O)NNc1cc(C)nc(N)n1 | / | / | 14 | -7 | / | /

Compound activity from PubChem BioAssay.
